We go through 2 compounds from ChEMBL document CHEMBL4373708 (J Med Chem, 2019).

Assay [1] deals with T1, Solute carrier family 26 member 6 (Mus musculus) (UniProt Q8CIW6).
T1 sequence (whole entry): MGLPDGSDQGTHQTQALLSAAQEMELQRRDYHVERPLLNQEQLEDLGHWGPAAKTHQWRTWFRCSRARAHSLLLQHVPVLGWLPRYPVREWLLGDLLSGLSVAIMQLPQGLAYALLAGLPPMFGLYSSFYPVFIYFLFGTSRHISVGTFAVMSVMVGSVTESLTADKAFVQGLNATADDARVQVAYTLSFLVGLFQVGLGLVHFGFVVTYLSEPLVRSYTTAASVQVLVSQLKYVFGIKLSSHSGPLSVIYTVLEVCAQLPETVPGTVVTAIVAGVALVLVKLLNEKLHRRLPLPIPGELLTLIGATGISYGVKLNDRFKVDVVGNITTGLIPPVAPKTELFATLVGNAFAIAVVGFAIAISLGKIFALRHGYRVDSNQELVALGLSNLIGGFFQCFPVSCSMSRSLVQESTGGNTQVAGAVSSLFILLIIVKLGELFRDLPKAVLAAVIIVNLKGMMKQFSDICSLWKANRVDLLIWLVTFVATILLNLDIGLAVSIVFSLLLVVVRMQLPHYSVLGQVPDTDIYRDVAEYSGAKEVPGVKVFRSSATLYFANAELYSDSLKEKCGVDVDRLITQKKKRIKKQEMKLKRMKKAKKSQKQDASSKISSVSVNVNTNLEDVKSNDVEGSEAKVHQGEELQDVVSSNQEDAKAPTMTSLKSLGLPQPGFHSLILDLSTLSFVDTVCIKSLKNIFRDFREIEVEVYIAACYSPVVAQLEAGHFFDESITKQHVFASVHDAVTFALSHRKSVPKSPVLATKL
Description: Inhibition of mouse slc26a6 expressed in FRT cells co-expressing EYFP-H148Q/I152L/F46L assessed as reduction in protein-mediated chloride/iodide exchange at 10 uM preincubated for 10 mins followed by NaI-substituted PBS addition and measured by YFP-based fluorescence assay. Type of assay: cell-based. Put shortly: (§1)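 FRT cells expressing the given slc26 transporter plus EYFP-H148Q/I152L/F46L were preincubated 10 min with 0 or 10 µM compound in PBS. Iodide-substituted PBS was then added (140 mM NaCl replaced by NaI). The rate of YFP fluorescence quenching gave chloride/iodide exchange.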

The target in assay [2] is T2, Chloride anion exchanger (Mus musculus, UniProt Q9WVC8).
T2 sequence (Q9WVC8 whole entry): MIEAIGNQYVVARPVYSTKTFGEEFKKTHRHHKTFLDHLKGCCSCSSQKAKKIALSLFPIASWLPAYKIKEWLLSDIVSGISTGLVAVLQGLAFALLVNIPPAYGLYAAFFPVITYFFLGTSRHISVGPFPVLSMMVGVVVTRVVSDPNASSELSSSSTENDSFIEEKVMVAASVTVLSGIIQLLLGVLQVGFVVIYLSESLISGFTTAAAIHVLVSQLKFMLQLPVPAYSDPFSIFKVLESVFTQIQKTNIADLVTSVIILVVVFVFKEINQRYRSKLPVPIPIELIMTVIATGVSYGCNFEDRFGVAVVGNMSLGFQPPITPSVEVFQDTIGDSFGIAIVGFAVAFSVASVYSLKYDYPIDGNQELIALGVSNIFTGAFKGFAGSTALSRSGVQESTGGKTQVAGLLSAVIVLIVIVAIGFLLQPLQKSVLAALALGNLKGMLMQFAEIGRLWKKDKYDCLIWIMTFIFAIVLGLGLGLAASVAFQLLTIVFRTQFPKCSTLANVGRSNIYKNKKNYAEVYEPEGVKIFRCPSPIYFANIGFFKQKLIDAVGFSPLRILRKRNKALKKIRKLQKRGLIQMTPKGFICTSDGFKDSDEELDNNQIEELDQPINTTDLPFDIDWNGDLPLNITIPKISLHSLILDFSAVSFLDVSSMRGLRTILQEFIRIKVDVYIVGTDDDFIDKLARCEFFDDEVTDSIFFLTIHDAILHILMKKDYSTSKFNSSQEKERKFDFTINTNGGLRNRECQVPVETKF

In assay [3] the target is T3, Pendrin (Mus musculus) (UniProt Q9R155).
T3 sequence (whole entry): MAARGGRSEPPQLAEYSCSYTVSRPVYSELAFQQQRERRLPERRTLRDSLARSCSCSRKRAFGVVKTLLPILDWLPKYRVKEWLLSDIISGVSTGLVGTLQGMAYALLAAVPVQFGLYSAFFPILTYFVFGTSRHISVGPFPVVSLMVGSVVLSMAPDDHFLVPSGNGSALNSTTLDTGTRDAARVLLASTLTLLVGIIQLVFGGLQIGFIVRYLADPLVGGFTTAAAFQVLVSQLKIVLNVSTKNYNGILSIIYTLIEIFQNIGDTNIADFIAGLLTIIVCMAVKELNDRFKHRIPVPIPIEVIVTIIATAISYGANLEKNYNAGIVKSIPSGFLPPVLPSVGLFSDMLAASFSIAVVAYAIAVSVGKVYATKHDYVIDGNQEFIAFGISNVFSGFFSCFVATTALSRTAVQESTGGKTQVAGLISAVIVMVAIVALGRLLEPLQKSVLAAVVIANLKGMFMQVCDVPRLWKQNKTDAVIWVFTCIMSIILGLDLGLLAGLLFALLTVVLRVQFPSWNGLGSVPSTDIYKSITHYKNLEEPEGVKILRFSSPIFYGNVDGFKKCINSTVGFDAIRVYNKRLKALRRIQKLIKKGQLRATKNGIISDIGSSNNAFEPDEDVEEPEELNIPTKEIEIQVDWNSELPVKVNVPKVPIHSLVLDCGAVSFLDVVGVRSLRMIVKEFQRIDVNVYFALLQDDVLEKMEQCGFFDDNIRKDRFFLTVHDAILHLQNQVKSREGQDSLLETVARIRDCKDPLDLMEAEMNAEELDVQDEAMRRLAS
Description: Inhibition of mouse slc26a4 expressed in FRT cells co-expressing EYFP-H148Q/I152L/F46L assessed as reduction in protein-mediated chloride/iodide exchange at 10 uM preincubated for 10 mins followed by NaI-substituted PBS addition and measured by YFP-based fluorescence assay. Type of assay: cell-based. The procedure, abridged: as §1

Calls of active or inactive are those of the source. The rule behind the calls is not given here.

One may read the IC50 as the point on the concentration scale where inhibition reaches its midpoint. As for `Cc1c(CC(=O)O)c(=O)oc2c(C)c(OCc3cccc(I)c3)ccc12`, the inhibition entry in assay [1] and in assay [3] was “inactive” in each case. This compound returned a half-maximal inhibitory concentration (IC50) in assay [2] of 35 nM.
In the case of `Cc1c(CC(=O)O)c(=O)oc2c(C)c(OCc3cccc(C(F)(F)F)c3)ccc12`, the inhibition entry in assay [1] and in assay [3] was “inactive” throughout. In addition, in assay [2], the 50% inhibitory concentration (IC50) came to 23 nM.
